The text below walks through data of ChEMBL document CHEMBL5370602, “Structure-Based Design of a Lead Compound Derived from Natural Schweinfurthins with Antitumor Properties That Target Oxysterol-Binding Protein” (J Med Chem, 2023).

Data set [1] relates to U-87 MG. Put plainly: Antiproliferative activity against human U-87 MG cells assessed as inhibition of cell proliferation incubated for 72 hrs by CellTiter-Glo luminescent assay. Format: functional, cell-based, U-87MG ATCC. The essentials:
(§1)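 A549 in RPMI 1640 and U-87MG in DMEM, each with 10% FCS and 1% glutamine, at 37 °C and 5% CO₂. Cells seeded at 3000/well, dosed the next day, treated 72 h. Viability read by CellTiter-Glo luminescence with DMSO-treated cells set to 100%. IC50 taken from survival curves over three independent experiments.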

Another data set deals with A549. Put plainly: Antiproliferative activity against human A549 cells assessed as inhibition of cell proliferation incubated for 72 hrs by CellTiter-Glo luminescent assay. Format: functional, cell-based. Conditions: A549, 72 h. The method, boiled down:
as §1
On the technique in general: In ATP-based viability assays light output follows the ATP content of the culture.

For data set [2], the target named is T1, Oxysterol-binding protein 1 (Homo sapiens, UniProt P22059).
T1 sequence (P22059 whole entry): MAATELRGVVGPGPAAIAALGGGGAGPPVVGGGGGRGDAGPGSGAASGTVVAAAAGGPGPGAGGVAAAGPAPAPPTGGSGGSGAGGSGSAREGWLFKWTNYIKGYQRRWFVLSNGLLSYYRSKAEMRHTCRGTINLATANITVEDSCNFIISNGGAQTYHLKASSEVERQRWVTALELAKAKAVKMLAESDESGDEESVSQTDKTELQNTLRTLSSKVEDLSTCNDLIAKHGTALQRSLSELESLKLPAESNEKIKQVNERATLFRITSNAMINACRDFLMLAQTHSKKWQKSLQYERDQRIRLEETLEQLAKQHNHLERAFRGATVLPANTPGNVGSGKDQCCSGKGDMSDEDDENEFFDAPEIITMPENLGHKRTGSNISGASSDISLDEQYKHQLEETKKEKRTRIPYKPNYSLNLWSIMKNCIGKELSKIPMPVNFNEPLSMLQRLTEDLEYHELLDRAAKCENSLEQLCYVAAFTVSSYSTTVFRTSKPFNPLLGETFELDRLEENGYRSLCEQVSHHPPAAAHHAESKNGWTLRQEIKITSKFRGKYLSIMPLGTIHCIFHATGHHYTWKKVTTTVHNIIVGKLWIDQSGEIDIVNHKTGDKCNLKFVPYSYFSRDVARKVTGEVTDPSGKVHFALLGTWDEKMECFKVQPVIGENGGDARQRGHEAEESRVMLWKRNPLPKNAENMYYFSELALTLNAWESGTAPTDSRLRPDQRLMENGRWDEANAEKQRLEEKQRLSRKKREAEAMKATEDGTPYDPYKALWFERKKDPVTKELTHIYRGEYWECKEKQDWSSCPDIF
Put plainly: Inhibition of human C-terminal 6-His tagged OSBP ORD domain (401 to 807 residues) expressed in baculovirus-infected Sf9 cells assessed as reduction in DHE transfer from liposome (Le mimicking ER) to liposome (Lg mimicking golgi) with compound by FRET assay. The essentials: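 Purified human OSBP ORD (401-807, C-terminal 6×His) from baculovirus-infected Sf9 cells, used in a DHE sterol transfer fluorescence assay. Signal corrected for compound fluorescence. Kinetics fitted linearly or by ΔF = ΔFmax(1 − e^−kt) to give apparent k, which was plotted against compound concentration. Ki from a quadratic (tight binders) or hyperbolic equation, three independent experiments.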

The nature of data set [3]: Drug uptake in human hTERT-RPE1 cells assessed as drug co-localization with OSBP perinuclear region of cell incubated for 30 mins by immunofluorescence analysis. Conditions: tert-rpe1, 0.5 h. Format: ADME, cell-based. The essentials: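 hTERT-RPE-1 cells incubated 30 min with compound, then fixed (4% paraformaldehyde, 0.1% glutaraldehyde, 10 min), quenched with 50 mM NH₄Cl and permeabilized in saponin 0.05%/BSA 0.2%. Immunolabeled for OSBP and TGN-46. Compound imaged directly by UV-adapted widefield fluorescence (excitation 330, emission 410 nm).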

Data set [4] concerns the target T2, Oxysterol-binding protein 1 (Homo sapiens) (UniProt P22059).
T2 sequence (whole entry): T1 sequence (P22059 whole entry)
Briefly: Inhibition of human OSBP in human hTERT-RPE1 cells co-transfected with GFP-P4MSidM and TagBFP-betaGalT1 assessed as increase in PI4P at TGN by measuring GFP-P4M fluorescence and measured after 50 mins by immunofluorescence analysis. Format: cell-based. The essentials: (§2)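 hTERT-RPE-1 cells electroporated with GFP-P4M^SidM (PI4P probe) and TagBFP-βGalT1, plated 18-24 h. Timelapse confocal imaging at 37 °C after compound addition, with P4M-GFP intensity at the TGN tracked over time and compared before and 50 min after addition. Mean of 4 to 6 independent experiments ± SEM.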

In data set [5] the target is T2, Oxysterol-binding protein 1 (Homo sapiens). Briefly: Inhibition of human OSBP in human hTERT-RPE1 cells co-transfected with GFP-P4MSidM and TagBFP-betaGalT1 assessed as half life for inhibition of PI4P transfer by OBSP by immunofluorescence analysis. Format: cell-based. The essentials: as §2
Data set [6] shares this target. Briefly: Inhibition of human OSBP in human hTERT-RPE1 cells assessed as increase in OSBP recruitment at TGN and measured after 10 mins by confocal microscopy. The format is cell-based.
The target is the same in data set [7]. Briefly: Inhibition of human OSBP in human hTERT-RPE1 cells assessed as increase in OSBP recruitment at TGN and measured after 4 hrs by confocal microscopy. The format is cell-based.
The target of data set [8] is T3, mTORC1 (Homo sapiens) (UniProt P42345+Q8N122+Q9BVC4). Briefly: Inhibition of mTORC1 signalling in human U-87 MG cells assessed as decrease in S6K phosphorylation at T389 residue at 0.05 to 1 uM incubated for 48 hrs by Western blot analysis. Format: cell-based. The essentials:
(§3)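 U-87 MG cells cultured two days, then exposed 48 h to increasing doses. Lysed in RIPA with protease inhibitors; 5 µg protein run on 4-20% SDS gels and transferred to PVDF. Probed for phospho/total AKT, S6, S6K, P62 and LC3, detected by ECL. Band intensities normalized to β-actin.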

The target of data set [9] is T3, mTORC1 (Homo sapiens). Put plainly: Inhibition of mTORC1 signalling in human U-87 MG cells assessed as decrease in S6 phosphorylation at S240/244 residue at 0.05 to 1 uM incubated for 48 hrs by Western blot analysis. The format is cell-based. The essentials:
as §3
Background: Immunoblotting shows a protein as a band on a membrane.

The target of the next data set is mTORC2 (Homo sapiens) (UniProt P42345+Q6R327+Q9BVC4+Q9BPZ7). Put plainly: Inhibition of mTORC2 signalling in human U-87 MG cells assessed as decrease in AKT phosphorylation at S473 residue at 0.05 to 1 uM incubated for 48 hrs by Western blot analysis. The format is cell-based. The essentials: as §3
Data set [10] relates to U-87 MG. Put plainly: Induction of autophagy in human U-87 MG cells assessed as decrease in LC3I expression at 0.05 to 1 uM incubated for 48 hrs by Western blot analysis. Format: functional, cell-based. To be noted: U-87MG ATCC. The method, boiled down: as §3
Data set [11] relates to U-87 MG. Briefly: Induction of autophagy in human U-87 MG cells assessed as increase in LC3II expression at 0.05 to 1 uM incubated for 48 hrs by Western blot analysis. The format is functional, cell-based. To be noted: U-87MG ATCC. The method, boiled down:
as §3

Data set [12] concerns U-87 MG. Briefly: Induction of autophagy in human U-87 MG cells assessed as decrease in P62 expression at 0.05 to 1 uM incubated for 48 hrs by Western blot analysis. Format: functional, cell-based. Conditions: U-87MG ATCC. The method, boiled down:
as §3

The nature of data set [13]: Metabolic stability in mouse plasma assessed as compound remaining at 5 uM and measured after 120 mins by UPLC-MS/MS analysis. The format is ADME, cell-free. Conditions: read-out: Stability. The essentials:
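Male mouse plasma at 37 °C with compound added from a 5 µM solution […]. Sampled at 0, 15, 30, 45, 60 and 120 min, quenched with acetonitrile and read by LC-MS/MS (MRM) in duplicate. Procaine positive control. Remaining % and t1/2 derived from MRM area relative to t = 0.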

Data set [14] is described as follows: Metabolic stability in mouse liver microsomes assessed as compound remaining at 2.5 uM and measured after 45 mins in presence of NADPH by LC-MS/MS analysis. Format: ADME, Microsome. To be noted: read-out: Stability.
Data set [15] can be described thus: Metabolic stability in mouse liver microsomes assessed as intrinsic clearance at 2.5 uM and measured upto 45 mins in presence of NADPH by LC-MS/MS analysis. Format: ADME, Microsome. To be noted: read-out: CLH. A general note: Liver microsomes are a subcellular fraction often used to study metabolism.
Data set [16] can be described thus: Metabolic stability in mouse liver microsomes assessed as compound remaining at 2.5 uM and measured after 45 mins in absence of NADPH by LC-MS/MS analysis. Format: ADME, Microsome. Conditions: read-out: Stability.
A short description of data set [17]: Toxicity in immunodeficient nude mouse model xenografted with high alert medicated patient derived human GBM1 cells assessed as body weight change at 42 mg/kg,po QD for 5 days. Format: organism-based. Conditions: in vivo, 120 h, time 5 day. The method, boiled down: (§4)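 Female athymic nude mice bearing subcutaneous GBM1-HAM PDX fragments (20 mm³); treatment began day 11 post-implant at tumour volumes 75-196 mm³, 10 per group. Compound i.p. daily in cyclodextrin vehicle (17 days alone, 27 days in combination); temozolomide 42 mg/kg p.o. daily for 5 days in PBS/glucose/Tween 80. Calliper volumes three times weekly; body weight and clinical signs monitored.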

A short description of data set [18]: Toxicity in immunodeficient nude mouse model xenografted with high alert medicated patient derived human GBM1 cells assessed as clinical symptoms at 42 mg/kg,po QD for 5 days. Conditions: in vivo, 120 h, time 5 day. Format: organism-based. The essentials:
as §4

Data set [19] can be described thus: Antitumor activity in high alert medicated patient derived human GBM1 cells xenografted in immunodeficient nude mouse model assessed as T/C ratio at 42 mg/kg,po QD for 5 days and measured from 9 to 11 days. Conditions: time 5 day.
Data set [20] in a line: Antitumor activity in high alert medicated patient derived human GBM1 cells xenografted in immunodeficient nude mouse model assessed as tumor growth inhibition at 42 mg/kg,po QD for 5 days and measured from 9 to 11 days. Conditions: GBM1, 120 h.
A short description of data set [21]: Antitumor activity in high alert medicated patient derived human GBM1 cells xenografted in immunodeficient nude mouse model assessed as change in tumor volume at 42 mg/kg,po QD for 5 days and measured after 11 days relative to control. To be noted: time 5 day.

Activity calls are given as the source filed them. The calls are words filed in the database; no cut-off is given here.

For the compound `CC(C)=CCc1c(O)cc(/C=C/c2cc(O)c3c(c2)C[C@@H]2C(C)(C)[C@H](O)CC[C@@]2(C)O3)cc1O` [SCHWEINFURTHIN G], the 50% inhibitory concentration (IC50) (usually the concentration that inhibits the measured activity by half) came out at 8 nM in the data set on U-87 MG [1] and 359 nM in the data set on A549. Further, the inhibitory constant (Ki) (usually a measure of affinity in units of concentration, obtained from inhibition or displacement) in data set [2] is less than 1 nM. The Drug uptake entry in data set [3] is reported as “Active”. Moreover, the inhibition result in [4] and in data set [6] was “Active” in each case. The T1/2 in [5] is 10 min. Further, in data set [7], the inhibition result is “inactive”. The inhibition result on mTORC1 (Homo sapiens) [8], at mTORC1 (Homo sapiens) [9] and at mTORC2 (Homo sapiens) was “Dose-Dependent Effect” throughout. Moreover, the Activity result in the data set on U-87 MG [10], with U-87 MG [11] and in the data set with U-87 MG [12] was “Dose-Dependent Effect” throughout. Further, the remaining at 2 h, 5 µM in [13] was determined as 100%. Besides, the results for the remaining at 0.75 h, 2.5 µM in data set [14] and in [16] were 23% and 100%, respectively. Further, the microsomal CLint at 2.5 µM in data set [15] amounted to 90 µL/min/mg.
Turning to `Cn1nnc2c(C(N)=O)ncn2c1=O` [TEMOZOLOMIDE], the Activity result in data set [17] is given as “Non-Toxic”; in [18], “Non-Toxic”; in data set [21] it was 546.69%. For the same compound, the T/C (usually the result in the treated group divided by that in the control group, in per cent) in data set [19] is given as 62.43%. Further, in data set [20], the TGDI at 42 mg/kg was 1.34%.
